According to ChEMBL document CHEMBL2331476, “A novel semisynthetic flavonoid 7-O-galloyltaxifolin upregulates heme oxygenase-1 in RAW264.7 cells via MAPK/Nrf2 pathway” (J Med Chem, 2013):
Activity calls are given as the source filed them. The calls are words filed in the database; no cut-off is given here.

Assays:
[1] = biological target: T1, Nuclear factor erythroid 2-related factor 2 (Mus musculus) (UniProt Q60795); experiment: Activation of Nrf2 in mouse RAW264.7 cells assessed as upregulation of HO1 protein expression at 50 uM after 1 to 6 hr by Western blotting analysis; format: cell-based; settings: TDE = time-dependent effect
T1 sequence (whole entry): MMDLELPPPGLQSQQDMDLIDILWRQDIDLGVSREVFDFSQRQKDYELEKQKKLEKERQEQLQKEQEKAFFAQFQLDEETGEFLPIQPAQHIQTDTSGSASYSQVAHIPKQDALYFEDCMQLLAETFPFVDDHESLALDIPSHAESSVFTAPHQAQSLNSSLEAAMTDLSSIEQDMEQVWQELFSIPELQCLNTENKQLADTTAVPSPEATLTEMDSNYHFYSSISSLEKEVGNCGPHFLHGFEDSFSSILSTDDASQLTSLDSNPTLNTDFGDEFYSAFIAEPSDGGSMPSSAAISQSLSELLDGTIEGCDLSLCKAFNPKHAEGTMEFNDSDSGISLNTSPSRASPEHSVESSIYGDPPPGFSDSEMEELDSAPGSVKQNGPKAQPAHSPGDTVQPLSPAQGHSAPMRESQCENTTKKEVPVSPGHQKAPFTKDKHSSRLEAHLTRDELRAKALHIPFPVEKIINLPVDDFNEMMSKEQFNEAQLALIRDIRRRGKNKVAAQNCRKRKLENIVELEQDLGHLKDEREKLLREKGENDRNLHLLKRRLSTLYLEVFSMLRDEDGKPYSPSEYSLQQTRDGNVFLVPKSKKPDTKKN
Outline: (§1)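 HO-1 protein in whole-cell lysates (20 μg/lane) of serum-starved RAW264.7 cells after 6 h at 10-50 μM or 50 μM for 1-6 h in serum-free medium, 0.1% DMSO control. Chemiluminescent Western blot; HO-1 densitometry normalized to actin, mean of three experiments.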

RAW264.7 [2] = experiment: Drug uptake in mouse RAW264.7 cells at 50 uM after 10 mins; format: ADME, cell-based; settings: raw264.7, 10 min
Outline: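 Cells given 50 μM for up to 6 h, then scraped, washed twice in PBS and sonicated in methanol with 5% acetic acid. Supernatant analysed by UPLC on a phenyl column (water/1% acetic acid/methanol to methanol gradient, 35 °C) with negative ESI-QqTOF MS. Contents expressed as nmol per 10⁶ cells.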

[3] = biological target: T1, Nuclear factor erythroid 2-related factor 2 (Mus musculus); experiment: Activation of Nrf2 in mouse RAW264.7 cells assessed as induction of Hmox1 mRNA expression at 50 uM after 6 hrs by real-time PCR analysis in presence of SP600125; format: cell-based
Outline: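 Pretreatment 30 min with 0.1% DMSO, 15 μM PD98059, 15 μM SB203580 or 30 μM SP600125, then 50 μM agent for 6 h in serum-free medium. Hmox1 mRNA by TaqMan qPCR normalized to Gapdh, given as percent of agent-induced expression; mean ± SD of three experiments.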

[4] = biological target: Mitogen-activated protein kinase 8 (Mus musculus) (UniProt Q91Y86); experiment: Activation of JNK1 in mouse RAW264.7 cells assessed as phosphorylation at Thr183/Tyr185 at 50 uM after 30 mins to 4 hrs by Western blotting analysis; format: cell-based; settings: TDE = time-dependent effect
Mitogen-activated protein kinase 8 (Mus musculus), sequence (Q91Y86 whole entry): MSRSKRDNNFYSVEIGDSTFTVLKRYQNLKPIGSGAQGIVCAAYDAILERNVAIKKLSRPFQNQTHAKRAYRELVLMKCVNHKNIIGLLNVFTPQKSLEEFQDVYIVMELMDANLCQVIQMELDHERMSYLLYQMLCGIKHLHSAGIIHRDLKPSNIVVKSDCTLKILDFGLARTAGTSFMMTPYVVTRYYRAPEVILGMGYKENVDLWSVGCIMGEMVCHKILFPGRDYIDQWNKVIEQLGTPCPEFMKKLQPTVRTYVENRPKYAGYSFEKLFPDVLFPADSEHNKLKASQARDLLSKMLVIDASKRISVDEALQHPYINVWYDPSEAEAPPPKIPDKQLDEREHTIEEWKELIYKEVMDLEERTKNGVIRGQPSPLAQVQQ
Outline: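 Serum-starved RAW264.7 cells exposed in serum-free medium for 30 min to 4 h; 5 μM anisomycin for 30 min as positive control. Whole-cell lysates (30 μg/lane) blotted for JNKs dually phosphorylated at Thr183/Tyr185 and total JNKs, chemiluminescent detection.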

[5] = biological target: T1, Nuclear factor erythroid 2-related factor 2 (Mus musculus); experiment: Activation of Nrf2 in mouse RAW264.7 cells assessed as reduction of KEAP1 protein level at 50 uM after 3 hrs by Western blotting analysis; format: cell-based
Outline: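 Whole-cell lysates (20 μg/lane) from serum-starved RAW264.7 cells given 10-50 μM for 6 h or 50 μM for 1-6 h in serum-free medium, 0.1% DMSO vehicle. Keap1 and actin detected by chemiluminescent Western blot; Keap1 band intensity normalized to actin, mean of three experiments.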

[6] = Drug metabolism in culture medium assessed as 7-O-galloylquercetin level; format: physicochemical
Outline: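 Compound incubated in culture medium without cells. Medium aliquots diluted 1:1 in methanol with 5% acetic acid, centrifuged, and analysed by phenyl-column UPLC with negative-mode ESI-QqTOF MS.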

[7] = biological target: T1, Nuclear factor erythroid 2-related factor 2 (Mus musculus); experiment: Activation of Nrf2 in mouse RAW264.7 cells assessed as upregulation of HO1 protein expression at 10 to 50 uM after 6 hrs by Western blotting analysis; format: cell-based; outline: as §1
[8] = biological target: T1, Nuclear factor erythroid 2-related factor 2 (Mus musculus); experiment: Activation of Nrf2 in mouse RAW264.7 cells assessed as upregulation of Hmox1 gene expression at 25 uM after 6 hrs by real-time PCR analysis relative to GAPDH mRNA expression; format: cell-based
Outline: (§2)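 RAW264.7 cells treated 6 h in serum-free medium, 0.1% DMSO control. Total RNA (2 μg) reverse transcribed; TaqMan qPCR for Hmox1 and Gapdh, 40 cycles. Relative expression by 2^−ΔΔCT, normalized to Gapdh; mean ± SD of three experiments.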

RAW264.7 [9] = experiment: Induction of ROS generation in mouse RAW264.7 cells at 50 uM after 2 hrs by flow cytometric analysis; format: functional
Outline: (§3)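 Serum-starved RAW264.7 cells treated 2 h at 10-50 μM; 100 μM TBHP for 30 min as positive control. Medium replaced, cells loaded with 10 μM carboxy-H₂DCFDA for 15 min at 37 °C. Flow cytometry (488 nm excitation, 525 nm emission, 10,000 events) gave percentage of cells with raised ROS; mean ± SD of three experiments.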

[10] = biological target: Mitogen-activated protein kinase 3 (Mus musculus) (UniProt Q63844); experiment: Activation of ERK1 in mouse RAW264.7 cells assessed as phosphorylation at Thr202/Tyr204 at 50 uM after 30 mins by Western blotting analysis; format: cell-based
Mitogen-activated protein kinase 3 (Mus musculus), sequence (Q63844 whole entry): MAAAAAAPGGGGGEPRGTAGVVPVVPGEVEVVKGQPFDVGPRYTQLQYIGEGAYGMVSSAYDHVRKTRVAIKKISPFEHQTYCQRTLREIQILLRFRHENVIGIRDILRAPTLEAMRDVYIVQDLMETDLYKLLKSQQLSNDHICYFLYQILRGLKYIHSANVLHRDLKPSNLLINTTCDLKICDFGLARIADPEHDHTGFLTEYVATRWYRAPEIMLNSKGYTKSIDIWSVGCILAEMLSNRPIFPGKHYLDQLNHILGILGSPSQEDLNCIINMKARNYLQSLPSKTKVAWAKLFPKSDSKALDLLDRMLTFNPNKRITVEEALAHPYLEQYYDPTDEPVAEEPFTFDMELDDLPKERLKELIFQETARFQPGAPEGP
Outline: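 RAW264.7 cells (passage 5-25) seeded at 1 × 10⁵ cells/cm², serum-starved overnight, then exposed in serum-free medium for 30 min to 3 h; 0.1% DMSO vehicle; 75 ng/mL EGF for 30 min as positive control. Whole-cell lysates (20 μg/lane) on 10% SDS-PAGE, blotted for phospho-ERK1 (Thr202/Tyr204), phospho-ERK2 (Thr185/Tyr187) and total ERK1/2, chemiluminescent detection.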

[11] = biological target: T1, Nuclear factor erythroid 2-related factor 2 (Mus musculus); experiment: Activation of Nrf2 in mouse RAW264.7 cells assessed as upregulation of Hmox1 gene expression at 10 to 50 uM after 6 hrs by real-time PCR analysis relative to GAPDH mRNA expression; format: cell-based; outline: as §2
RAW264.7 [12] = experiment: Induction of ROS generation in mouse RAW264.7 cells at 10 to 50 uM after 2 hrs by flow cytometric analysis; format: functional, cell-based; outline: as §3
[13] = biological target: T1, Nuclear factor erythroid 2-related factor 2 (Mus musculus); experiment: Activation of Nrf2 in mouse RAW264.7 cells assessed as nuclear accumulation at 25 uM after 3 hrs by Western blotting analysis; format: cell-based
Outline: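 Serum-starved RAW264.7 cells treated 30 min to 3 h (10-50 μM for 3 h, or 50 μM time course); 0.1% DMSO control, 50 μM quercetin positive control. Cytosolic fraction from hypotonic HEPES pH 7.9 buffer with 0.1% NP-40; nuclear fraction by 420 mM NaCl extraction. 30 μg/lane blotted for Nrf2 and actin; Nrf2/actin densitometry, mean of three experiments.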

**Q.** With O=C(Oc1cc(O)c2c(c1)O[C@H](c1ccc(O)c(O)c1)[C@@H](O)C2=O)c1cc(O)c(O)c(O)c1 as the compound, how does the Activity [1] read?
**A.** tde

**Q.** And the Drug uptake (RAW264.7 [2])?
**A.** 85%

**Q.** And the Activity [3]?
**A.** 90%

**Q.** And the Activity [4]?
**A.** tde

**Q.** And the Activity [5]?
**A.** Active

**Q.** What about the Drug metabolism [6] of the same compound?
**A.** Not Active

**Q.** And the Activity [7]?
**A.** Dose-dependent effect

**Q.** And the fold change (FC) [8]?
**A.** 4.8

**Q.** What about the Activity (RAW264.7 [9]) of the same compound?
**A.** 29%

**Q.** What about the Activity [10] of the same compound?
**A.** Active

**Q.** What about the Activity [11] of the same compound?
**A.** Dose-dependent effect

**Q.** What about the Activity (RAW264.7 [12]) of the same compound?
**A.** Active

**Q.** And the Activity [13]?
**A.** Active
